Test results from paper PMC3286645 (Carbohydrate Research, 2011).
Like-named read-outs stand apart in the source and are kept apart here.

Assays:
[1] = Thermogravimetric analysis; assay type: physicochemical; settings: TGA; for Temperature of solvent loss: 10 °C/min under nitrogen; for Number of water molecules: from weight loss; for Percent weight loss: solvent loss
Procedure, shortened: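 Instrument calibrated with indium and aluminum. 2.5 mg to 4.5 mg of each test compound in an alumina crucible, heated from 25 °C to 200 °C at 10 °C/min under nitrogen flowing at 2 mL/min; weight loss recorded against temperature.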

[2] = Differential scanning calorimetry; assay type: physicochemical; settings: DSC; for Mp (transition from solid crystalline phase to liquid crystalline phase): first phase transition; for Cp (clearing point): liquid crystalline phase to liquid melt phase
Procedure, shortened: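 Dry test compounds kept under vacuum against moisture uptake; 1.0 to 1.5 mg weighed into Tzero aluminum pans sealed with hermetic lids, empty sealed pan as reference. Instrument calibrated with indium for temperature and enthalpy. Scanned 20°C to 250°C at 2.5°C/min; phase transitions taken from the thermograms.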

[3] = test system: Jurkat cells; assay: MTS cell viability assay in Jurkat cells; assay type: cell-based
[4] = test system: Jurkat cells; assay: Apoptosis assay; assay type: cell-based
[5] = test system: Hs27 cells; assay: MTS cell viability assay in Hs27 cells; assay type: cell-based
[6] = test system: HaCaT cells; assay: MTS cell viability assay in HaCaT cells; assay type: cell-based, human
[7] = Solubility of stock solutions in DMSO and in cell culture medium; assay type: physicochemical; settings: 100 mM stock solution in dimethyl sulfoxide
Procedure, shortened: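 Test compounds and the octylthioglucoside reference were each made up as 100 mM stocks in DMSO. Solubility was judged by eye. An aliquot of each stock was added to cell culture medium, vortexed for 5 sec, centrifuged at 1,400 rpm for 1 min, and checked for precipitate. Stocks that precipitated were diluted further before cytotoxicity testing.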

[8] = cited from earlier work
[9] = Jurkat cells, MTS assay, 20 h exposure
[10] = Hs27 cells, MTS assay, 20 h exposure
[11] = HaCaT cells, MTS assay, 20 h exposure

Row | Decomposition Temperature [1] | Temperature of solvent loss [1] | Number of water molecules [1] | Percent weight loss [1] | Compound | toxicity (cell viability) in words [3, 9] | toxicity (cell viability) in words [5, 10] | further results
1 | 290.4 ± 10.5 °C | 86.35 ± 0.98 °C | 0.3 | 1.56±0.09% | CCCCCCCCCCCCO[C@@H]1OC[C@@H](O)[C@H](O)[C@H]1O [Compound 9d, Dodecyl β-D-xylopyranoside] |  |  | 
2 | 262.8 ± 4.34 °C | 81.74 ± 0.41 °C | 0.4 | 2.50±0.66% | CCCCCCO[C@@H]1OC[C@@H](O)[C@H](O)[C@H]1O [Compound 9a, Hexyl β-D-xylopyranoside] |  |  | 
3 | 294.8 ± 7.15 °C | 100.1 ± 2.93 °C | 0.5 | 1.87±1.08% | CCCCCCCCCCCCCCO[C@@H]1OC[C@@H](O)[C@H](O)[C@H]1O [Compound 9e, Tetradecyl β-D-xylopyranoside] |  |  | 
4 |  | 103.4 ± 1.95 °C | 0.3 | 1.24±0.49% | CCCCCCCCCCCCCCCCO[C@@H]1OC[C@@H](O)[C@H](O)[C@H]1O [Compound 9f, Hexadecyl β-D-xylopyranoside] |  |  | 
5 |  |  |  |  | CCCCCCCCS[C@@H]1O[C@H](CO)[C@@H](O)[C@H](O)[C@H]1O [OTG, octylthioglucoside, reference compound] | moderate toxicity | moderate toxicity | solubility in DMSO [7]: readily soluble

Row | Compound | Decomposition Temperature [1] | Temperature of solvent loss [1] | Number of water molecules [1] | Percent weight loss [1] | toxicity (cell viability) in words [3, 9] | toxicity (cell viability) in words [5, 10] | further results
6 | O[C@@H]1[C@@H](O)[C@H](OCCC(F)(F)C(F)(F)C(F)(F)C(F)(F)C(F)(F)C(F)(F)F)OC[C@H]1O [Compound 9g, 3,3,4,4,5,5,6,6,7,7,8,8,8-Tridecafluorooctyl β-D-xylopyranoside] |  | 50.57 ± 1.64 °C | 0.9 | 2.64±0.83% |  |  | Mp (transition from solid crystalline phase to liquid crystalline phase) [2]: 105.1 °C; Cp (clearing point) [2]: 147.0 °C; toxicity (cell viability) in words [3]: moderate toxicity; mode of cell death [4]: apoptosis and not necrosis; toxicity (cell viability) in words [5]: moderate toxicity; toxicity (cell viability) in words [6]: moderate toxicity
7 | CCCCCCCCCCO[C@@H]1OC[C@@H](O)[C@H](O)[C@H]1O [Compound 9c, Decyl β-D-xylopyranoside] | 277.2 ± 11.5 °C | 96.63 ± 0.44 °C | 0.5 | 2.69±0.07% | moderate toxicity | moderate toxicity | toxicity (cell viability) in words [6, 11]: moderate toxicity
8 | CCCCCCCCO[C@@H]1OC[C@@H](O)[C@H](O)[C@H]1O [Compound 9b, Octyl β-D-xylopyranoside] | 267.1 ± 9.15 °C | 85.32 ± 0.55 °C | 0.5 | 2.35±0.91% | moderate toxicity | moderate toxicity | Mp (transition from solid crystalline phase to liquid crystalline phase) [2]: 72.5 °C; Cp (clearing point) [2]: 99.4 °C; Cp (clearing point) ([8]; reported previously ref 23): 96.9 °C; Mp (transition from solid crystalline phase to liquid crystalline phase) ([8]; reported previously ref 23): 64.5 °C; Cp (clearing point) ([8]; reported previously ref 24): 103.3 °C; Mp (transition from solid crystalline phase to liquid crystalline phase) ([8]; reported previously ref 24): 67.5 °C; toxicity (cell viability) in words [6, 11]: moderate toxicity
